According to ChEMBL document CHEMBL1177876, “Design and synthesis of 10-alkoxy-5, 6-dihydro-triazolo[4,3-d]benzo[f][1,4]oxazepine derivatives with anticonvulsant activity” (Eur J Med Chem, 2010):
Calls of active or inactive are those of the source.

Assays:
Mus musculus [1] = assay: Anticonvulsant activity in mouse assessed as protection against maximal electroshock-induced seizures at 100 mg/kg, ip measured after 0.5 hrs; type: functional, organism-based; set-up: dose 100 mg/kg
Outline: (§1)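 Phase-I MES screen in KunMing mice, 18–22 g. Compounds dissolved in DMSO and given i.p. at 30, 100 or 300 mg/kg. The MES test followed the NIH ADD protocol and was read at 0.5 h and 4 h after dosing. Six mice per group, scored as number protected/number tested.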

Mus musculus [2] = assay: Anticonvulsant activity in mouse assessed as protection against maximal electroshock-induced seizures at 10 mg/kg, ip measured after 0.5 hrs; type: functional, organism-based; set-up: dose 10 mg/kg
Mus musculus [3] = assay: Anticonvulsant activity in mouse assessed as protection against maximal electroshock-induced seizures at 300 mg/kg, ip measured after 4 hrs; type: functional, organism-based; set-up: dose 300 mg/kg; outline: as §1
Mus musculus [4] = assay: Anticonvulsant activity in mouse assessed as protection against maximal electroshock-induced seizures at 100 mg/kg, ip measured after 4 hrs; type: functional, organism-based; set-up: dose 100 mg/kg; outline: as §1
Mus musculus [5] = assay: Anticonvulsant activity in mouse assessed as protection against maximal electroshock-induced seizures at 30 mg/kg, ip measured after 4 hrs; type: functional, organism-based; set-up: dose 30 mg/kg; outline: as §1
Mus musculus [6] = assay: Anticonvulsant activity in mouse assessed as protection against maximal electroshock-induced seizures at 10 mg/kg, ip measured after 4 hrs; type: functional, organism-based; set-up: dose 10 mg/kg
Mus musculus [7] = assay: Anticonvulsant activity in ip dosed mouse assessed as protection against maximal electroshock-induced seizures; type: functional
Outline: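 KunMing mice, 18–22 g, compounds in DMSO, given i.p. at a range of doses, groups of 10. MES test per NIH ADD program. Read-out was seizure protection, with at least three points in the 10–90% range.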

[8] = Neurotoxicity in ip dosed mouse assessed as time spent on rotarod by rotarod test; type: toxicity, organism-based; details: in vivo
Outline: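 Rotarod neurotoxicity in KunMing mice, 18–22 g, compounds in DMSO given i.p. Mice were pretrained on a 3.2 cm diameter rod at 10 rpm. Toxicity was defined as failure to stay on the rod for at least 1 min in each trial.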

Mus musculus [9] = species on record: Mus musculus; assay: Protective index, ratio of TD50 for mouse by rotarod test to ED50 for mouse by MES test; type: functional
Mus musculus [10] = assay: Anticonvulsant activity in mouse assessed as pentylenetetrazole-induced clonic seizures at 30 mg/kg, ip administered 30 mins before pentylenetetrazole challenge measured after 0.5 hrs; type: functional; details: route intraperitoneal
Mus musculus [11] = assay: Anticonvulsant activity in mouse assessed as pentylenetetrazole-induced tonic seizures at 30 mg/kg, ip administered 30 mins before pentylenetetrazole challenge measured after 0.5 hrs; type: functional; details: route intraperitoneal
Mus musculus [12] = assay: Anticonvulsant activity in mouse assessed as isoniazid-induced clonic seizures at 30 mg/kg, ip administered 30 mins before isoniazid challenge measured after 1 hr; type: functional; details: route intraperitoneal
Mus musculus [13] = assay: Anticonvulsant activity in mouse assessed as isoniazid-induced tonic seizures at 30 mg/kg, ip administered 30 mins before isoniazid challenge measured after 1 hr; type: functional; details: route intraperitoneal
Mus musculus [14] = assay: Anticonvulsant activity in mouse assessed as 3-mercaptopropionic acid-induced clonic seizures at 30 mg/kg, ip administered 30 mins before 3-mercaptopropionic acid challenge measured after 0.5 hrs; type: functional; details: route intraperitoneal
Outline: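 Mice, 10 per group, dosed i.p. with 30 mg/kg. 30 min later they received 3-mercaptopropionic acid 60 mg/kg sc in saline. Each mouse was observed alone for 0.5 h for seizures.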

Mus musculus [15] = assay: Anticonvulsant activity in mouse assessed as 3-mercaptopropionic acid-induced tonic seizures at 30 mg/kg, ip administered 30 mins before 3-mercaptopropionic acid challenge measured after 0.5 hrs; type: functional; details: route intraperitoneal
Outline: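 KunMing mice (18–22 g) in groups of 10 received the test agent, dissolved in DMSO, i.p. 30 min before challenge. The challenge was 3-mercaptopropionic acid, 60 mg/kg in saline, given s.c. Mice were then held in individual cages and observed for 0.5 h for seizures and death.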

Mus musculus [16] = assay: Anticonvulsant activity in mouse assessed as thiosemicarbazide-induced clonic seizures at 30 mg/kg, ip administered 30 mins before thiosemicarbazide challenge measured after 2.5 hrs; type: functional; details: route intraperitoneal
Outline: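 Thiosemicarbazide challenge, 50 mg/kg i.p., given 30 min after 30 mg/kg i.p. test compound. Mice, 10 per group, were caged individually and observed for 2.5 h. Clonic and tonic seizures and lethality were recorded.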

Mus musculus [17] = assay: Anticonvulsant activity in mouse assessed as thiosemicarbazide-induced tonic seizures at 30 mg/kg, ip administered 30 mins before thiosemicarbazide challenge measured after 2.5 hrs; type: functional; details: route intraperitoneal
Outline: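 Mice (KunMing, 18–22 g, n = 10 per group) were pretreated i.p. with compound in DMSO. After 30 min, thiosemicarbazide was given at 50 mg/kg i.p. Animals were caged individually and observed for 2.5 h, and the number of clonic seizures, tonic seizures and deaths was recorded.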

Mus musculus [18] = assay: Anticonvulsant activity in mouse assessed as bicuculline-induced clonic seizures at 30 mg/kg, ip administered 30 mins before bicuculline challenge measured after 0.5 hrs; type: functional; details: route intraperitoneal
Outline: (§2)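 Bicuculline 2.7 mg/kg sc, injected 15–45 min after preparation, given 30 min after 30 mg/kg i.p. test compound. Mice, 10 per group, were isolated and watched for at least 30 min for clonic and tonic seizures and lethality.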

Mus musculus [19] = assay: Anticonvulsant activity in mouse assessed as bicuculline-induced tonic seizures at 30 mg/kg, ip administered 30 mins before bicuculline challenge measured after 0.5 hrs; type: functional; details: route intraperitoneal; outline: as §2
Mus musculus [20] = assay: Anticonvulsant activity in mouse assessed as bicuculline-induced death at 30 mg/kg, ip administered 30 mins before bicuculline challenge measured after 0.5 hrs; type: functional; details: route intraperitoneal
Outline: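 Groups of 10 KunMing mice (18–22 g) were dosed i.p. with compound in DMSO. After 30 min they received bicuculline, 2.7 mg/kg s.c., injected within 15–45 min of preparation because of its instability. Mice were isolated and watched for at least 30 min, and clonic seizures, tonic seizures and lethality were recorded.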

For `CCCCCOc1ccc2c(c1)-c1nncn1CCO2`, the Activity (Mus musculus [1]) was “Active”, the Activity (Mus musculus [2]) was “Active” and the Activity (Mus musculus [3]) was “inactive”. For the same molecule, the Activity (Mus musculus [4]) was “inactive”, the Activity (Mus musculus [5]) was “inactive” and the Activity (Mus musculus [6]) was “inactive”. For the same molecule, the ED50 (Mus musculus [7]) was 15.8 mg/kg, the TD50 [8] was 60 mg/kg and the PI (Mus musculus [9]) was 3.8.

In the case of `Fc1cccc(COc2ccc3c(c2)-c2nncn2CCO3)c1`, the Activity (Mus musculus [1]) was “Active”, the Activity (Mus musculus [3]) was “inactive” and the Activity (Mus musculus [4]) was “inactive”. For the same molecule, the Activity (Mus musculus [5]) was “inactive”, the Activity (Mus musculus [6]) was “inactive” and the ED50 (Mus musculus [7]) was 23.7 mg/kg. For the same molecule, the TD50 [8] was 76 mg/kg and the PI (Mus musculus [9]) was 3.2.

In the case of `Cc1ccc(COc2ccc3c(c2)-c2nncn2CCO3)cc1`, the Activity (Mus musculus [1]) was “Active”, the Activity (Mus musculus [3]) was “inactive” and the Activity (Mus musculus [4]) was “inactive”. For the same molecule, the Activity (Mus musculus [5]) was “inactive”, the Activity (Mus musculus [6]) was “inactive” and the ED50 (Mus musculus [7]) was over 100 mg/kg.

With `COc1ccc2c(c1)-c1nncn1CCO2` the Activity (Mus musculus [3]) was “inactive”, the Activity (Mus musculus [4]) was “inactive” and the Activity (Mus musculus [5]) was “inactive”. For the same molecule, the Activity (Mus musculus [6]) was “inactive” and the ED50 (Mus musculus [7]) was over 100 mg/kg.

For `Brc1cccc(COc2ccc3c(c2)-c2nncn2CCO3)c1`, the Activity (Mus musculus [1]) was “Active”, the Activity (Mus musculus [3]) was “inactive” and the Activity (Mus musculus [4]) was “inactive”. For the same molecule, the Activity (Mus musculus [5]) was “inactive”, the Activity (Mus musculus [6]) was “inactive” and the ED50 (Mus musculus [7]) was 25 mg/kg. The TD50 [8] was 91.3 mg/kg and the PI (Mus musculus [9]) was 3.6.

In the case of `Clc1ccc(COc2ccc3c(c2)-c2nncn2CCO3)cc1`, the Activity (Mus musculus [1]) was “Active”, the Activity (Mus musculus [3]) was “inactive” and the Activity (Mus musculus [4]) was “inactive”. The Activity (Mus musculus [5]) was “inactive”, the Activity (Mus musculus [6]) was “inactive” and the ED50 (Mus musculus [7]) was 60 mg/kg. The TD50 [8] was 110 mg/kg and the PI (Mus musculus [9]) was 1.8.

For `NC(=O)N1c2ccccc2C=Cc2ccccc21` [CARBAMAZEPINE], the PI (Mus musculus [9]) was 6.4, the Activity (Mus musculus [10]) was 100% and the Activity (Mus musculus [11]) was 0%. For the same molecule, the Activity (Mus musculus [12]) was 60%, the Activity (Mus musculus [13]) was 0% and the Activity (Mus musculus [14]) was 100%. It also gave an Activity (Mus musculus [15]) of 0%, an Activity (Mus musculus [16]) of 100% and an Activity (Mus musculus [17]) of 0%. The Activity (Mus musculus [18]) was 100%, the Activity (Mus musculus [19]) was 0% and the Activity (Mus musculus [20]) was 20%.

For `CCCCCCCCOc1ccc2c(c1)-c1nncn1CCO2`, the Activity (Mus musculus [1]) was “Active”, the Activity (Mus musculus [2]) was “Active” and the Activity (Mus musculus [3]) was “inactive”. The Activity (Mus musculus [4]) was “inactive”, the Activity (Mus musculus [5]) was “inactive” and the Activity (Mus musculus [6]) was “inactive”. It also gave an ED50 (Mus musculus [7]) of 11 mg/kg, a TD50 [8] of 63.4 mg/kg and a PI (Mus musculus [9]) of 5.8.

For `CCCCOc1ccc2c(c1)-c1nncn1CCO2`, the Activity (Mus musculus [1]) was “Active”, the Activity (Mus musculus [2]) was “Active” and the Activity (Mus musculus [3]) was “inactive”. For the same molecule, the Activity (Mus musculus [4]) was “inactive”, the Activity (Mus musculus [5]) was “inactive” and the Activity (Mus musculus [6]) was “inactive”. It also gave an ED50 (Mus musculus [7]) of 11 mg/kg, a TD50 [8] of 45.6 mg/kg and a PI (Mus musculus [9]) of 4.2.

In the case of `Clc1ccccc1COc1ccc2c(c1)-c1nncn1CCO2`, the Activity (Mus musculus [1]) was “Active”, the Activity (Mus musculus [3]) was “inactive” and the Activity (Mus musculus [4]) was “inactive”. For the same molecule, the Activity (Mus musculus [5]) was “inactive”, the Activity (Mus musculus [6]) was “inactive” and the ED50 (Mus musculus [7]) was 38.3 mg/kg. For the same molecule, the TD50 [8] was 91.3 mg/kg and the PI (Mus musculus [9]) was 2.4.
